# High-throughput results: PubChem BioAssay, The Scripps Research Institute Molecular Screening Center
# Shown are actives, neighbours in structure and some others; about 4.6% of the full set was active somewhere.
# GPR7 antagonist = antagonists of human GPR7 (neuropeptides B/W receptor 1). P48145. GPR7-expressing cells, fluorescence antagonist assay. inhibition, % at 4.4 µM. 290,000 tested, 1.1% active. AID 1861; in the data active = inhibition above about 16%, passing the limit was not always enough;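 also: cells stimulated with the agonist NPW; 0% = agonist with vehicle and 100% = vehicle without agonist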
# Target sequence (P48145 whole entry, looked up): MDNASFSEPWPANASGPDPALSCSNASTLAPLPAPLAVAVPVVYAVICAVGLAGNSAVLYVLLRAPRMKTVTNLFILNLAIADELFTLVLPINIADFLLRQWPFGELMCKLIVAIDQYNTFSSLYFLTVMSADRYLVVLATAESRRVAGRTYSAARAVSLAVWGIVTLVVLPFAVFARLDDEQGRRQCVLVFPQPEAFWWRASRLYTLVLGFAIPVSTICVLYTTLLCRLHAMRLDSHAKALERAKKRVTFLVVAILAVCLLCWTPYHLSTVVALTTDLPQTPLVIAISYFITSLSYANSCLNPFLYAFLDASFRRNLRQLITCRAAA
# TAAR1 antagonist = human TAAR1 antagonism; CHO RD-HGA16 TAAR1, Fluo-8 calcium fluorescence, antagonist; inhibition, % at 3 µM; 360,000 tested, 1.5% active;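 active = inhibition above a per-plate cutoff, the mean inhibition of test compounds on that plate plus 3 SD, cut at about 49% in these data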;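 also: 0% = DMSO plus EC80 beta-PEA response and 100% = DMSO alone without agonist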
#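 Assay system: RD-HGA16 CHO cells with stable hTAAR1 and Gα16 / Reagent: EC80 β-phenethylamine stimulus / Doses: 3 µM, single point / Timing: dye loading 75 min at 37 °C, then 30 min room temperature / Measured by: Fluo-8 intracellular calcium dye fluorescence, real-time kinetic reads / Controls: vehicle wells and EC80 agonist wells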
# CHO parental Ca = counter-screen for OX1R antagonists: effect in parental CHO cells | AID 463079 | 330,000 tested, 0.63% active | parental CHO-K1, ATP-induced calcium, Fluo-8 fluorescence | inhibition, % at 5.6 µM;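 active = inhibition above that plate's mean sample inhibition plus 3 SD, cut at about 26% in these data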;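 also: 0% = ATP-challenged DMSO wells and 100% = DMSO wells without ATP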
#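 Material: Parental CHO cells | Reagent: ATP | Compound dosing: Single nominal dose of 5.6 µM per compound | Detection: Intracellular calcium via Fluo-8 no-wash fluorescent dye | Read-out: % inhibition of ATP-induced calcium mobilization | Benchmarks: Low control ATP plus DMSO, high control DMSO only | Replicates: Singlicate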
# OX1R antag-1 = blocks the human orexin 1 receptor. O43613. CHO/OX1R cells, Fluo-8 calcium fluorescence, orexin A. inhibition, % at 5 µM. 330,000 tested, 0.43% active. AID 434989;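 active = inhibition above its plate's threshold, mean inhibition of all tested compounds on the plate plus 3 SD, cut at about 37% in these data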;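 also: 0% = orexin A challenge wells and 100% = SB-334867-A antagonist wells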
# Target sequence (O43613 whole entry, looked up): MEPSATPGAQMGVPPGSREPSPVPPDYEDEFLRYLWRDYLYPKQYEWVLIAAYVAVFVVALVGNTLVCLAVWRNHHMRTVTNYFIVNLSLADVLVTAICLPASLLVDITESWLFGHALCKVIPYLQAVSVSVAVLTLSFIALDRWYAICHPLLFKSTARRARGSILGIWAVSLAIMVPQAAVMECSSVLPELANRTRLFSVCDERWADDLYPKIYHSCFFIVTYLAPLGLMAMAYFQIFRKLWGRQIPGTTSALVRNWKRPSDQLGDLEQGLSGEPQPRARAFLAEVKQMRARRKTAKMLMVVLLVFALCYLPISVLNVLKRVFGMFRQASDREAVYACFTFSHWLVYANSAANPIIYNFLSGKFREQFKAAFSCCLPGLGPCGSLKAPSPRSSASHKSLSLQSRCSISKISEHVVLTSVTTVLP
# OX1R antag-2 = antagonists of human orexin 1 receptor (OX1R). O43613. 330,000 tested, 1.8% active. OX1R-expressing cells, FRET antagonist read-out. inhibition, % at 6.6 µM; in the data active = inhibition mostly above about 38%, no sharp cut-off; inactive = mostly below about 40%;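 also: 0% = agonist challenge alone and 100% = reference antagonist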
# TAAR1 ag = agonists of human TAAR1 | Q96RJ0 | CHO RD-HGA16 TAAR1, Fluo-8 calcium fluorescence; vehicle wells 0%, saturating PEA agonist 100% | activation, % at 3 µM | 360,000 tested, 0.99% active | AID 624467;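 active = activation above the mean activation of all test compounds in the run plus 3 SD, cut at about 38% in these data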
#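 Signal – calcium-sensitive Fluo-8 signal, excitation 470-495, emission 515-575 nm · System – RD-HGA16 (CHO) cells co-expressing Gα16 and hTAAR1 · Incubation – 17-24 h seeding, 75 min 37 °C dye, 30 min RT · Compound dosing – 3 µM single concentration · Repeats – no replicates (n 1)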
# Starred values were filed as active, the others as inactive; x = no result shown.
SMILES,GPR7 antagonist,TAAR1 antagonist,CHO parental Ca,OX1R antag-1,OX1R antag-2,TAAR1 ag
COC(=O)[C@]12C[C@H](CC(=O)N3CCCCC3)C(=O)N(Cc3ccccc3)C1=C[C@H](C1CCCC1)O[C@@H]2C,x,-3.6,x,x,x,2.3
COC(=O)[C@]12CCCCC=C1N(Cc1cccc3ccccc13)C(=O)[C@H](CC(=O)N1CCC(c3ccccc3)CC1)C2,x,29.1,x,x,x,0.3
Cc1ccccc1OCCOc1cccc(/C=N/NC(=O)Cc2nnc(N)s2)c1,22.4,48.9*,53.5*,47.7*,61.7,14.2
CCCN1C(=O)c2ccc(C(=O)NC3=NCCS3)cc2C1=O,-10.8,0.5,-12.3,-42.9,44.7*,-2.2
c1ccc(CNc2nc(NCCOc3ccccc3)c3sccc3n2)cc1,x,94.6*,x,x,x,58.8*
Cc1cccc(C)c1NC(=O)C(c1ccncc1)n1c(=O)c(-c2cc3ccccc3[nH]2)nc2ccccc21 (configuration not stated),x,30.0,x,x,x,3.7
Cc1ccc(S(=O)(=O)N(C)c2ccc(C(=O)NCCc3ccccc3)cc2)cc1,2.5,-2.7,-3.6,-9.3,15.8,-0.3
O=S(=O)(c1cc(-c2nc3ccccc3s2)ccc1Cl)N1CCOCC1,22.6*,x,x,x,x,x
CCOC(=O)c1c(C)[nH]c(C(=O)COC(=O)C2CC(=O)N(Cc3ccccc3)C2)c1C (configuration not stated),-0.6,8.5,-7.6,-6.5,5.1,8.8
Oc1ccc(/C=N\Nc2cc(N3CCOCC3)nc(N3CCOCC3)n2)c(O)c1,-1.0,-9.3,-8.0,-23.8,17.7,8.1
CC(=O)Nc1ccc(-c2cc3ccccc3o2)cc1,19.8*,33.2,7.0,16.3,23.7,1.7
O=C(NCc1ccc(F)cc1)c1ccc(N2CCc3ccccc32)c([N+](=O)[O-])c1,-2.4,51.5*,-6.2,2.9,27.0,0.1
O=C(O)CNC(=O)c1ccc(Sc2ccccc2)c([N+](=O)[O-])c1,-0.3,-5.0,-0.4,-4.8,64.0*,-0.4
CC1(Cc2ccc3c(c2)OCO3)C(=O)Nc2c(Cl)ccc(Cl)c21 (configuration not stated),x,11.6,x,x,x,-0.5
CCn1c2ccccc2c2cc(NC(=O)c3cccc([N+](=O)[O-])c3C)ccc21,-4.1,8.3,-12.6,-5.7,25.6,-1.4
C[n+]1c(-c2ccccc2)sc([S-])c1-c1ccccc1,x,-13.6,39.5*,-23.4,15.1,-1.6
Nc1nonc1-n1nnc(C(=O)N/N=C/c2cccnc2)c1CSc1ccccc1,0.4,29.1,-9.0,10.0,28.4,12.6
COC(=O)[C@]12C[C@H](CC(=O)N3CCOCC3)C(=O)N(CCC3=CCCCC3)C1=C[C@H](COCc1ccccc1)O[C@@H]2C,x,-38.1,x,x,x,3.3
Cc1cc(C)nc(SSc2nc(C)cc(C)n2)n1,-1.1,26.2,-7.6,2.3,8.4,46.1*
COc1ccc(C(=O)NCc2nnc(SCC(=O)N3CCc4ccccc43)o2)cc1OC,-9.9,8.5,-14.7,-16.9,7.4,5.6
COc1cc(/C=N/n2cnc3c(sc4nc(C)cc(C)c43)c2=O)ccc1O,-15.1,x,-6.7,-8.1,7.1,x
COc1ccc(NC(=O)c2ccc(C)cc2Cl)c([N+](=O)[O-])c1,-12.6,1.6,8.8,-22.7,34.8,2.1
COC(=O)[C@]12C[C@H](CC(=O)N3CCCCC3)C(=O)N(Cc3ccc4c(c3)OCO4)C1=C[C@H](C(C)(C)C)O[C@@H]2C,x,-24.0,x,x,x,-1.0
COc1ccc(/C=C2/C(=O)N(c3c(F)c(F)c(F)c(F)c3F)N=C2C)cc1,-11.1,27.5,5.2,-1.6,13.0,42.1*
O=[n+]1c2c(n([O-])c3cc(F)c(N4CCCC4)cc31)CCCC2,-5.7,8.1,4.6,-0.3,52.5*,20.1
SMILES,GPR7 antagonist,TAAR1 antagonist,CHO parental Ca,OX1R antag-1,OX1R antag-2,TAAR1 ag
OCCCc1nc2n(n1)C(c1cccs1)C=C(c1ccccc1)N2 (configuration not stated),5.0,x,33.2*,23.1,26.0,x
O=C(Nc1cccc(OC(F)(F)F)c1)C1Cc2c(-c3ccco3)ccnc2O1 (configuration not stated),x,-0.4,x,x,x,-0.5
CCN(c1ccccc1)C1(O)C(=O)c2ccccc2C1=O,19.6*,12.9,-2.1,-14.3,11.8,3.4
Cc1nc2ccccc2c2c1C(=O)NC2=O,-8.8,x,-5.7,-4.4,38.6*,x
COc1ccc(NC(=O)OC[C@@H]2CSCCS(=O)(=O)N2)cc1,x,3.7,x,x,x,2.3
O=C(Oc1cccc(C(=S)N2CCOCC2)c1)c1cc([N+](=O)[O-])cc([N+](=O)[O-])c1,-6.4,-3.2,-8.3,-14.3,67.6*,-1.2
COC(=O)[C@@H]1ON2OCC(C)=C3CCCC[C@@]32[C@H]1C(=O)OC,x,-7.9,x,x,x,0.7
CC(C)N(C(=O)CSc1nc2ccccc2n1-c1ccccc1)C(C)C,6.5,-9.5,-31.1,-23.1,54.7*,1.2
O=C(COC(=O)c1cc[n+]([O-])cc1)Nc1cc([N+](=O)[O-])ccc1Cl,x,-12.4,-13.9,-9.5,57.2*,3.5
O=C(Nc1ccc(Cl)c(Cl)c1)OCCNC(=O)c1cccc(Cl)c1,4.7,24.8,40.0*,28.2,66.5,7.0
Cc1ccc(OCC(O)CNC2CCCC2)c(C)c1 (configuration not stated),-19.1,-4.5,x,x,x,4.6
N=c1c(C(=O)NCC2CCCO2)cc2c(=O)n3ccccc3nc2n1Cc1cccnc1 (configuration not stated),-4.7,-0.5,2.1,-2.6,73.0*,0.3
COCCNC(=O)c1c(N)[nH]c(C(=O)c2ccc(Br)cc2)c1-c1ccc(Br)cc1,x,1.4,x,x,x,0.0
Cc1cc(C(=O)NNC(=O)c2cccc([N+](=O)[O-])c2)n[nH]1,x,-4.7,-0.9,6.7,28.1*,11.8
O=C(NCc1ccccc1)C(c1ccc(-c2ccccc2)cc1)N1CCN(c2ccccc2F)CC1 (configuration not stated),x,-31.2,x,x,x,-0.3
CCCCCCCCN1C(=O)[C@@H](CC(=O)N2CCN(C(=O)OCC)CC2)C[C@@]2(C(=O)OC)C1=C[C@H](C(C)(C)C)O[C@@H]2C,x,-21.9,x,x,x,-1.7
COc1ccccc1OCC(=O)Nc1cccc(-c2nnc(-c3ccco3)o2)c1,4.7,41.7,-14.5,-18.3,45.7*,19.8
O=C(NCc1ccc2c(c1)OCO2)c1cc([N+](=O)[O-])ccc1N1CCCCC1,36.6*,41.5,-18.6,-20.6,26.5,3.3
O=C(OC1CCCCC1)c1cc2ccccc2oc1=O,0.7,3.2,-10.3,-13.8,12.8,5.8
CC1=C(C(=O)OCC(C)C)[C@]23C(=O)c4ccccc4[C@@]2(O1)OC(N)=C3C#N,17.4*,-0.1,-11.2,-19.0,19.0,6.8
O=C1NC[C@H](CCCCN2CCN(CCc3ccccc3)C(=O)C2=O)N(CCc2ccccc2)C1=O,x,11.1,x,x,x,2.2
COc1ccccc1CN1Cc2ccccc2Oc2ccccc2S1(=O)=O,x,14.1,x,x,x,2.6
CCOC(=O)Cn1nc(-c2ccccc2)c2cnc3ccc(C)cc3c21,0.2,49.3*,-7.0,-19.7,20.6,3.9
Cc1ccc(S(=O)(=O)N2[C@@H](c3ccc(C(C)(C)C)cc3)C(C(=O)O)=CC[C@H]2c2ccc(Cl)cc2)cc1,x,24.6,41.4*,12.2,4.8,0.4
COC(=O)Nc1nc2c(C)cccc2s1,-11.6,-9.6,-9.4,-17.2,9.6,5.2
